# INS-1E rescue: preserves ATP levels in cytokine-treated INS-1E cells | 20,000 tested, 0.1% active | INS-1E cytokine-induced death, ATP luminescence, 48 h; normalised: neutral wells 0, positive control 100 | protection from cytokine-induced ATP loss, % at 10 µM;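 active = mean replicate protection from cytokine-induced ATP loss at least 50% and at least 75% of replicates each reaching 50%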
#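 Assay system – rat INS-1E insulinoma cell line · Quantity – 8000 cells per well · Buffer or medium – RPMI without phenol red, 5% FBS · Schedule – 48 h co-treatment, 10 min post-lysis read · Technique – luminescent ATP assay (CellTiter-Glo)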
# A1 apoptosis 2: A1 inhibition read as caspase activation; MEF A1-2A-BIM cells, caspase-Glo luminescence, 3 h; percent of clofoctol response, DMSO zero; 24,000 tested, under 10 active; caspase activation, % (no concentration beside the values); AID 2465; in the data active = caspase activation above about 5.9%
#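 Material: mouse embryonic fibroblasts co-expressing A1 and BIM (A1-2A-BIM), primed for A1 dependence / Quantity: 2500 cells/well / Buffer or medium: RPMI-1640 growth medium with 10% FBS / Doses: 50 nL compound per well, pinned / Schedule: 3 h compound exposure at 37 °C / Signal: Caspase-Glo luminescence (DEVD substrate) / Measure: Caspase-3/7 activation, seen as rise in luminescence signal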
# T cruzi intra: blocks T. cruzi growth inside host cells; intracellular Trypanosoma cruzi in host cells, plate reader; activity score (inhibition), % at 5.01 µM; 22,000 tested, 4.9% active; in the data active = activity score above about 55%;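 note: parasites and compound incubated about four days before reading; 0% = median of neutral control wells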
# * marks the source's active call; other numbers are inactive results; . = not tested or not shown. The sample as a whole holds a higher share of hits than the screen did.
SMILES,INS-1E rescue,A1 apoptosis 2,T cruzi intra
Cc1ccc(S(=O)(=O)N(C)C[C@@H]2Oc3c(NS(=O)(=O)c4ccc(Cl)cc4)cccc3C(=O)N([C@H](C)CO)C[C@H]2C)cc1,7,1,13
C[C@@H]1CN([C@@H](C)CO)C(=O)Cc2cc(NC(=O)Cc3ccccc3)ccc2O[C@@H]1CN(C)Cc1ccc(Cl)c(Cl)c1,-38,0,66*
C[C@H]1CN([C@@H](C)CO)C(=O)c2cccc(NC(=O)Nc3cccc4ccccc34)c2O[C@H]1CN(C)Cc1ccc(C(=O)Nc2ccccc2N)cc1,-10,1,68*
COc1ccc(S(=O)(=O)N(C)C[C@@H]2Oc3c(NS(=O)(=O)c4ccccc4)cccc3C(=O)N([C@@H](C)CO)C[C@H]2C)cc1,10,-1,15
COc1cc(/C=N/NC(=O)c2cccc(C(=O)NO)c2)c([N+](=O)[O-])cc1OC,0,.,-5
C[C@@H]1CN([C@@H](C)CO)C(=O)Cc2cc(NC(=O)Nc3ccc(C(F)(F)F)cc3)ccc2O[C@@H]1CN(C)CC1CCCCC1,-46,.,77*
O=C(N/N=C/c1ccc(OCCO)cc1)c1ccccc1O,-11,-6,-1
C[C@H](CO)N1C[C@H](C)[C@@H](CN(C)Cc2ccc(C(=O)O)cc2)OCc2cn(nn2)CCCC1=O,2,.,-15
COc1ccc(/C=N/NC(=O)c2cccc(C(=O)NO)c2)cc1,-2,-2,1
COc1cc(CO)ccc1OC(C)=O,.,1,.
COc1ccc(CN(C)C[C@@H]2Oc3ccc(NS(=O)(=O)c4ccccc4)cc3CC(=O)N([C@@H](C)CO)C[C@@H]2C)cc1,4,.,17
Cc1noc(C)c1NC(=O)Nc1ccc2c(c1)C(=O)N([C@H](C)CO)C[C@H](C)[C@@H](CN(C)Cc1ccc(C(=O)O)cc1)OCCCC[C@@H](C)O2,5,1,-26
C[C@H](CO)N1C[C@H](C)[C@@H](CN(C)Cc2ccc(Oc3ccccc3)cc2)Oc2ccc(NC(=O)c3ccncc3)cc2CC1=O,.,-1,.
C[C@H]1CN([C@@H](C)CO)C(=O)Cc2cc(NC(=O)Cn3cnnn3)ccc2O[C@@H]1CN(C)Cc1ccc(Cl)c(Cl)c1,15,.,-21
C[C@H](CO)N1C[C@H](C)[C@@H](CN(C)Cc2ccc(C(F)(F)F)cc2)Oc2ccc(NS(=O)(=O)c3ccc(Cl)cc3)cc2CC1=O,.,0,.
C[C@@H]1CN([C@H](C)CO)C(=O)Cc2cc(NC(=O)Nc3ccc4c(c3)OCO4)ccc2O[C@H]1CN(C)Cc1ccc(Cl)c(Cl)c1,-13,.,68*
C[C@@H]1CN([C@H](C)CO)C(=O)Cc2cc(NS(=O)(=O)c3ccc(Cl)cc3)ccc2O[C@@H]1CN(C)S(=O)(=O)c1ccccc1,0,-1,59*
C[C@H](CO)N1C[C@H](C)[C@@H](CN(C)C(=O)Nc2ccc(C(F)(F)F)cc2)Oc2c(NC(=O)Nc3cccc4ccccc34)cccc2C1=O,-34,1,52
COc1ccc(S(=O)(=O)Nc2ccc3c(c2)CC(=O)N([C@@H](C)CO)C[C@H](C)[C@@H](CN(C)S(=O)(=O)c2ccc(OC)cc2)O3)cc1,1,1,9
COc1ccc(CN(C)C[C@@H]2OCCCC[C@@H](C)Oc3ccc(NC(=O)CCC(F)(F)F)cc3C(=O)N([C@@H](C)CO)C[C@H]2C)cc1,.,-1,.
C[C@H](CO)N1C[C@H](C)[C@H](CN(C)Cc2ccc(Cl)c(Cl)c2)Oc2ccc(NC(=O)Cc3cn(C)c4ccccc34)cc2CC1=O,-24,0,54
COc1ccc(S(=O)(=O)Nc2ccc3c(c2)CC(=O)N([C@@H](C)CO)C[C@@H](C)[C@@H](CN(C)S(=O)(=O)c2ccc(Cl)cc2)O3)cc1,7,.,60*
C[C@@H]1CN([C@@H](C)CO)C(=O)c2cc(NC(=O)Cc3ccccc3)ccc2O[C@@H]1CN(C)S(=O)(=O)c1ccc(F)cc1,3,.,10
C[C@H]1CCCCO[C@H](CN(C)C(=O)c2ccccc2)[C@@H](C)CN([C@@H](C)CO)C(=O)c2cc(NC(=O)CCC(F)(F)F)ccc2O1,.,0,.
CN1C(=O)C2C(C1=O)C1C=C(CCCO)C2C(c2ccc(CN3CCCC3)cc2)N1Cc1sc2ccccc2c1Cl (stereo unspecified),.,1,.
C[C@H](CO)N1C[C@H](C)[C@H](CN(C)C(=O)Nc2ccccc2)Oc2ncc(C#Cc3ccccc3)cc2C1=O,.,-1,-5
C[C@@H]1CN([C@@H](C)CO)C(=O)Cc2cc(NC(=O)c3ccncc3)ccc2O[C@H]1CN(C)S(C)(=O)=O,.,-1,.
Cc1ccc(S(=O)(=O)Nc2ccc3c(c2)CC(=O)N([C@H](C)CO)C[C@@H](C)[C@@H](CN(C)S(=O)(=O)c2ccc(C)cc2)O3)cc1,-7,.,78*

# Screening data: PubChem, Broad Institute
